# Assay results collected from several papers.
# Lines come from different studies, so protocols differ.
# Effect on: cell growth or viability
Compound,cell line,assay,conditions,endpoint,result
NCCC(=O)Nc1ccccc1/N=c1\cc(-c2ccc3nc(N)oc3c2)oc2ccc(O)cc12,MDA-MB-468,CCK-8,1 µM,inhibition,40.2%
NCc1ccc(-c2nn(Cc3ccccn3)c3cccnc23)o1,RBE,ATP luminescence,"46 µM, 72 h",inhibition,74%
CC(C)(C)[C@H](N)C(=O)Nc1ccccc1/N=c1\cc(-c2ccc3c(c2)OCCO3)oc2cc(F)ccc12,MDA-MB-468,CCK-8,1 µM,inhibition,-0.62%
CN(C)CCN(C)C(=O)c1ccc(-c2nc3ccc4[nH]ncc4c3c3c2CC(F)(F)CC3)cc1,MV4-11,resazurin,72 h,GI50,748 nM
NCCC(=O)Nc1cccc(/N=c2\cc(-c3ccc4c(c3)OCO4)oc3ccccc23)c1,MDA-MB-468,CCK-8,1 µM,inhibition,3.6%
Cc1n[nH]c2ccc3nc(-c4ccc(C(=O)NCCN(C)C)cc4)c4c(c3c12)CCC(F)(F)C4,MV4-11,resazurin,72 h,GI50,132 nM
NCC(=O)Nc1ccccc1/N=c1\cc(-c2ccc3c(c2)OCCO3)oc2ccccc12,MDA-MB-468,CCK-8,1 µM,inhibition,4.61%
COC(=O)CNC(=O)C(=O)OC,HBL1,ATP luminescence,"0.5 µM, 5 days",viability,113%
CN(C)CCNC(=O)c1ccc(-c2nc3ccc4[nH]ncc4c3c3c2CCCC3)cc1,MV4-11,resazurin,72 h,GI50,25 nM
Cc1ccc(-c2nn(Cc3ccccc3)c3ccccc23)o1,RBE,ATP luminescence,"46 µM, 72 h",inhibition,59%
Nc1nc2ccc(-c3c/c(=N\c4ccccc4NC(=O)CCN4CCOCC4)c4ccccc4o3)cc2o1,MDA-MB-468,CCK-8,1 µM,inhibition,0.34%
CCN(Cc1ccc(F)cc1F)c1ccc(CO)c(Cl)c1,RBE,ATP luminescence,"46 µM, 72 h",inhibition,82%
CN(C)CCNC(=O)c1ccc(-c2nc3ccc4[nH]ncc4c3c3c2CCCCC3)cn1,MV4-11,resazurin,72 h,GI50,146 nM
OCc1ccc(-c2ccn(Cc3ccccc3)n2)o1,RBE,ATP luminescence,"46 µM, 72 h",inhibition,47%
COCCCNC(=O)c1ccc(-c2nc3ccc4[nH]ncc4c3c3c2CCCC3)cc1,MV4-11,resazurin,72 h,GI50,2900 nM
COc1ncccc1Cn1nc(-c2ccc(CO)o2)c2ccccc21,RBE,ATP luminescence,,IC50,229 nM
O=C(NCCCN1CCOCC1)c1ccc(-c2nc3ccc4[nH]ncc4c3c3c2CCCC3)cc1,MV4-11,resazurin,72 h,GI50,413 nM
COCCC(=O)Nc1ccccc1/N=c1\cc(-c2ccc3nc(N)oc3c2)oc2ccccc12,MDA-MB-468,CCK-8,1 µM,inhibition,0.9%
OCc1ccc(-c2nn(Cc3ccccc3)c3ccc(F)cc23)o1,RBE,ATP luminescence,,IC50,977 nM
O=C(CCCCCCSc1ccc2ccccc2c1)NO,HBL1,ATP luminescence,"0.5 µM, 5 days",viability,113%
